# Results reported in article PMC8207330 (Leukemia research, 2017).
# “And” between values parts separate entries of the source, which are not always exact repeats. Equal values may be shown once. Read-outs that look alike come from different tables or passages of the source.
# Legend:
# [1] = test system: patients with JAK2^V617F-positive myelofibrosis, essential thrombocythemia, or polycythemia vera; assay: Clinical efficacy; format: in vivo, human
# Method in brief: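 Multicentre, nonrandomised, open-label phase 1 of the oral test compound given once daily in 28-day cycles. 3 + 3 escalation through 30, 60, 120, 240 and 200 mg. A 120 mg lead-in for 14–28 days was followed by 200 or 300 mg, and 120 mg was used for dose confirmation. Response was scored by IWG clinical-improvement criteria, or European LeukemiaNet criteria for PV/ET, with duration counted in cycles. Analysis was descriptive.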
# [2] = test system: patients with JAK2^V617F-positive myelofibrosis, essential thrombocythemia, or polycythemia vera; format: in vivo
# [3] = Pharmacokinetics in patients; format: in vivo, human
# [4] = cohort 6, 120 mg (Cycle 1a), N = 8
# [5] = cohort 6, 200 mg (Cycle 1b), N = 7
# [6] = cohort 7, 120 mg (Cycle 1a), N = 6
# [7] = cohort 7, 300 mg (Cycle 1b), N = 5
# [8] = cohort L (withdrawn in lead-in phase), 120 mg, N = 1
# [9] = cycle 1, cohort 1, 30 mg, N = 3
# [10] = cycle 1, cohort 2, 60 mg, N = 3
# [11] = cycle 1, cohort 3, 120 mg, N = 10
# [12] = cycle 1, cohort 4, 240 mg, N = 3
# [13] = cycle 1, cohort 5, 200 mg, N = 3
structure (smiles),measurement,setting,value
Cc1cc(Nc2cc(CN3CCOCC3)c3nc(C)c(Cc4ccc(Cl)cc4F)n3n2)n[nH]1 [gandotinib],partial response,[1]; ET (1 patient enrolled),One
same,duration of clinic-hematologic partial response,[1]; PV patients,3–16 cycles
same,JAK2^V617F allele burden reduction of ≥50% at any time,[1]; across all cohorts,5 of 36
same,palpable spleen length reduction of ≥ 50% at any time during therapy,[1]; across all cohorts,20/32 and 20 of 32
same,no clinic-hematologic response,[1]; of the 6 patients with PV,3 patients
same,clinic-hematologic partial response,"[1]; of the 6 patients with PV (2 in cohort 6, 1 in cohort 7)",3 patients
same,Patients with ≥ 1 SAE possibly related to study drug,[2]; 30 mg (N = 3),0 n%
same,SAE possibly related: Anemia,[2]; 30 mg (N = 3),0 n%
same,SAE possibly related: Blood creatinine increased,[2]; 30 mg (N = 3),0 n%
same,SAE possibly related: Hyperkalemia,[2]; 30 mg (N = 3),0 n%
same,SAE possibly related: Hyperuricemia,[2]; 30 mg (N = 3),0 n%
same,"SAE possibly related: Renal failure, acute",[2]; 30 mg (N = 3),0 n%
same,Patients with ≥ 1 SAE possibly related to study drug,[2]; 60 mg (N = 7),0 n%
same,SAE possibly related: Anemia,[2]; 60 mg (N = 7),0 n%
same,SAE possibly related: Blood creatinine increased,[2]; 60 mg (N = 7),0 n%
same,SAE possibly related: Hyperkalemia,[2]; 60 mg (N = 7),0 n%
same,SAE possibly related: Hyperuricemia,[2]; 60 mg (N = 7),0 n%
same,"SAE possibly related: Renal failure, acute",[2]; 60 mg (N = 7),0 n%
same,Patients with ≥ 1 SAE possibly related to study drug,[2]; 120 mg (N = 34),0 n%
same,SAE possibly related: Anemia,[2]; 120 mg (N = 34),0 n%
same,SAE possibly related: Blood creatinine increased,[2]; 120 mg (N = 34),0 n%
same,SAE possibly related: Hyperkalemia,[2]; 120 mg (N = 34),0 n%
same,SAE possibly related: Hyperuricemia,[2]; 120 mg (N = 34),0 n%
same,"SAE possibly related: Renal failure, acute",[2]; 120 mg (N = 34),0 n%
same,DLTs observed,[2]; 200 mg,3 DLTs
same,Patients with ≥ 1 SAE possibly related to study drug,[2]; 200 mg (N = 15),4 (26.7) n%
same,SAE possibly related: Anemia,[2]; 200 mg (N = 15),1 (6.7) n%
same,SAE possibly related: Blood creatinine increased,[2]; 200 mg (N = 15),3 (20.0) n%
same,SAE possibly related: Hyperkalemia,[2]; 200 mg (N = 15),0 (0.0) n%
same,SAE possibly related: Hyperuricemia,[2]; 200 mg (N = 15),1 (6.7) n%
same,"SAE possibly related: Renal failure, acute",[2]; 200 mg (N = 15),1 (6.7) n%
same,Patients with ≥ 1 SAE possibly related to study drug,[2]; 240 mg (N = 3),1 (33.3) n%
same,SAE possibly related: Anemia,[2]; 240 mg (N = 3),0 n%
same,SAE possibly related: Blood creatinine increased,[2]; 240 mg (N = 3),1 (33.3) n%
same,SAE possibly related: Hyperkalemia,[2]; 240 mg (N = 3),0 n%
same,SAE possibly related: Hyperuricemia,[2]; 240 mg (N = 3),0 n%
same,"SAE possibly related: Renal failure, acute",[2]; 240 mg (N = 3),0 n%
same,Patients with ≥ 1 SAE possibly related to study drug,[2]; 300 mg (N = 5),1 (20.0) n%
same,SAE possibly related: Anemia,[2]; 300 mg (N = 5),0 n%
same,SAE possibly related: Blood creatinine increased,[2]; 300 mg (N = 5),0 n%
same,SAE possibly related: Hyperkalemia,[2]; 300 mg (N = 5),0 n%
same,SAE possibly related: Hyperuricemia,[2]; 300 mg (N = 5),0 n%
same,"SAE possibly related: Renal failure, acute",[2]; 300 mg (N = 5),1 (20.0) n%
same,TEAE: nausea,"[2]; 16 of 38 patients, majority grade 1",42.1%
same,TEAE: diarrhea,"[2]; 21 of 38 patients, majority grade 1",55.3%
same,Patients with ≥ 1 SAE possibly related to study drug,"[2]; Grade 3 and above, Total",6 (15.8) n%
same,SAE possibly related: Anemia,"[2]; Grade 3 and above, Total",1 (2.6) n%
same,SAE possibly related: Blood creatinine increased,"[2]; Grade 3 and above, Total",1 (2.6) n%
same,SAE possibly related: Hyperkalemia,"[2]; Grade 3 and above, Total",0 n%
same,SAE possibly related: Hyperuricemia,"[2]; Grade 3 and above, Total",2 (5.3) n%
same,"SAE possibly related: Renal failure, acute","[2]; Grade 3 and above, Total",2 (5.3) n%
same,Patients with ≥ 1 SAE possibly related to study drug,"[2]; Grade 4 and above, Total",2 (5.3) n%
same,SAE possibly related: Anemia,"[2]; Grade 4 and above, Total",0 n%
same,SAE possibly related: Blood creatinine increased,"[2]; Grade 4 and above, Total",0 n%
same,SAE possibly related: Hyperkalemia,"[2]; Grade 4 and above, Total",0 n%
same,SAE possibly related: Hyperuricemia,"[2]; Grade 4 and above, Total",2 (5.3) n%
same,"SAE possibly related: Renal failure, acute","[2]; Grade 4 and above, Total",0 n%
same,"SAE possibly related: Renal failure, acute","[2]; Total (N = 38), 2 MF, 1 ET, 1 PV","4 (10.5) [2 MF, 1 ET, 1 PV] n%"
same,SAE possibly related: Anemia,"[2]; Total (N = 38), MF",1 (2.6) MF n%
same,SAE possibly related: Blood creatinine increased,"[2]; Total (N = 38), MF",5 (13.2) MF n%
same,SAE possibly related: Hyperkalemia,"[2]; Total (N = 38), MF",1 (2.6) MF n%
same,SAE possibly related: Hyperuricemia,"[2]; Total (N = 38), MF",2 (5.3) MF n%
same,DLT: Blood creatinine increased,[2]; [4],3 (37.5) n (%)
same,DLT: Hyperkalemia,[2]; [4],0 n (%)
same,DLT: Hyperuricemia,[2]; [4],0 n (%)
same,DLT: Renal failure acute,[2]; [4],0 n (%)
same,Patients with DLT,[2]; [4],3 (37.5) n (%)
same,DLT: Blood creatinine increased,[2]; [5],3 (42.9) n (%)
same,DLT: Hyperkalemia,[2]; [5],0 n (%)
same,DLT: Hyperuricemia,[2]; [5],0 n (%)
same,DLT: Renal failure acute,[2]; [5],0 n (%)
same,Patients with DLT,[2]; [5],3 (42.9) n (%)
same,DLT: Blood creatinine increased,[2]; [6],0 n (%)
same,DLT: Hyperkalemia,[2]; [6],0 n (%)
same,DLT: Hyperuricemia,[2]; [6],0 n (%)
same,DLT: Renal failure acute,[2]; [6],0 n (%)
same,Patients with DLT,[2]; [6],0 n (%)
same,DLT: Blood creatinine increased,[2]; [7],1 (20.0) n (%)
same,DLT: Hyperkalemia,[2]; [7],0 n (%)
same,DLT: Hyperuricemia,[2]; [7],0 n (%)
same,DLT: Renal failure acute,[2]; [7],1 (20.0) n (%)
same,Patients with DLT,[2]; [7],2 (40.0) n (%)
same,DLT: Blood creatinine increased,[2]; [8],0 n (%)
same,DLT: Hyperkalemia,[2]; [8],0 n (%)
same,DLT: Hyperuricemia,[2]; [8],0 n (%)
same,DLT: Renal failure acute,[2]; [8],0 n (%)
same,Patients with DLT,[2]; [8],0 n (%)
same,DLT: Blood creatinine increased,"[2]; cycle 1, Total, N = 37",5 (13.5) n (%)
same,DLT: Hyperkalemia,"[2]; cycle 1, Total, N = 37",1 (2.7) n (%)
same,DLT: Hyperuricemia,"[2]; cycle 1, Total, N = 37",2 (5.4) n (%)
same,DLT: Renal failure acute,"[2]; cycle 1, Total, N = 37",1 (2.7) n (%)
same,Patients with DLT,"[2]; cycle 1, Total, N = 37",9 (24.3) n (%)
same,DLT: Blood creatinine increased,[2]; [9],0 n (%)
same,DLT: Hyperkalemia,[2]; [9],0 n (%)
same,DLT: Hyperuricemia,[2]; [9],0 n (%)
same,DLT: Renal failure acute,[2]; [9],0 n (%)
same,Patients with DLT,[2]; [9],0 n (%)
same,DLT: Blood creatinine increased,[2]; [10],0 n (%)
same,DLT: Hyperkalemia,[2]; [10],0 n (%)
same,DLT: Hyperuricemia,[2]; [10],0 n (%)
same,DLT: Renal failure acute,[2]; [10],0 n (%)
same,Patients with DLT,[2]; [10],0 n (%)
same,DLT: Blood creatinine increased,[2]; [11],0 n (%)
same,DLT: Hyperkalemia,[2]; [11],0 n (%)
same,DLT: Hyperuricemia,[2]; [11],0 n (%)
same,DLT: Renal failure acute,[2]; [11],0 n (%)
same,Patients with DLT,[2]; [11],0 n (%)
same,DLT: Blood creatinine increased,[2]; [12],0 n (%)
same,DLT: Hyperkalemia,[2]; [12],0 n (%)
same,DLT: Hyperuricemia,[2]; [12],1 (33.3) n (%)
same,DLT: Renal failure acute,[2]; [12],0 n (%)
same,Patients with DLT,[2]; [12],1 (33.3) n (%)
same,DLT: Blood creatinine increased,[2]; [13],1 (33.3) n (%)
same,DLT: Hyperkalemia,[2]; [13],1 (33.3) n (%)
same,DLT: Hyperuricemia,[2]; [13],1 (33.3) n (%)
same,DLT: Renal failure acute,[2]; [13],0 n (%)
same,Patients with DLT,[2]; [13],3 (100) n (%)
same,DLTs observed,"[2]; first 3 tested doses (30, 60, 120 mg)",No DLTs
same,treatment discontinuation due to renal failure,[2]; most frequent adverse event resulting in discontinuation,4 patients
same,Vd/F,"[3]; human, plasma, oral",682 L
same,half-life,"[3]; human, plasma, oral",~6 h
same,apparent clearance (CL/F),"[3]; mean value, CV of 68",80.7 L/h
same,time at which maximum plasma concentration (Cmax) was reached,"[3]; on average, after single and multiple doses",4 h
